Values belong to the compound of their own block, whether it stands above or below them.
Tests used:
[1] = Partition coefficient, log D at pH 7.4; assay type: physicochemical; settings: octanol/water
How it was run: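 Compound in phosphate buffer was shaken with buffer-saturated octanol (3 × 50 inversions). Phases were separated by centrifugation at 300g for 15 min. Both phases were quantified by HPLC, and log D was calculated from peak areas normalized to injection volume.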

[2] = Ratio of drug level in brain to blood in CD Sprague-Dawley rat at 1 mg/kg, iv after 5 mins; assay type: ADME, organism-based; design: dose 1 mg/kg, route intravenous; settings: brain and blood
How it was run: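 Male CD Sprague-Dawley rats were dosed iv in DMSO-PEG 200-water (5:45:50). Blood and brain were collected 5 min postdose under terminal isoflurane anesthesia. Blood was protein-precipitated; brain was homogenized and extracted. Parent drug was quantified by LCMS/MS.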

[3] = Tmax in CD Sprague-Dawley rat at 1.0 mg/kg, iv; assay type: ADME, organism-based; design: dose 1 mg/kg, route intravenous; settings: in vivo
How it was run: (§1)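 Single iv and oral doses given to male CD Sprague-Dawley rats (1 mg/kg iv, 3 mg/kg po) and male Beagle dogs (1 mg/kg iv, 2 mg/kg po). Vehicle was a DMSO-PEG 200-water (5:45:50) solution. Serial and terminal blood samples were taken at time points up to 7, 12 or 24 h postdose.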

[4] = Cmax in CD Sprague-Dawley rat at 1.0 mg/kg, iv; assay type: ADME, organism-based; design: dose 1 mg/kg, route intravenous; settings: in vivo; how it was run: as §1
[5] = Oral bioavailability in CD Sprague-Dawley rat at 3.0 mg/kg, po; assay type: ADME, organism-based; settings: in vivo; how it was run: as §1
[6] = Cmax in Beagle dog at 1.0 mg/kg, iv; assay type: ADME, organism-based, Canis lupus familiaris; design: dose 1 mg/kg, route intravenous; settings: in vivo; how it was run: as §1
[7] = Tmax in CD Sprague-Dawley rat at 3.0 mg/kg, po; assay type: ADME, organism-based; design: dose 3 mg/kg, route oral; settings: in vivo; how it was run: as §1
[8] = Oral bioavailability in Beagle dog at 2.0 mg/kg, po; assay type: ADME, organism-based, Canis lupus familiaris; settings: in vivo; how it was run: as §1
[9] = Tmax in Beagle dog at 2.0 mg/kg, po; assay type: ADME, organism-based, Canis lupus familiaris; design: dose 2 mg/kg, route oral; settings: in vivo; how it was run: as §1
[10] = Half life in CD Sprague-Dawley rat at 1.0 mg/kg, iv; assay type: ADME, organism-based; design: dose 1 mg/kg, route intravenous; settings: in vivo; how it was run: as §1
[11] = AUC in Beagle dog at 1.0 mg/kg, iv; assay type: ADME, organism-based, Canis lupus familiaris; design: dose 1 mg/kg, route intravenous; settings: plasma; how it was run: as §1
[12] = AUC in Beagle dog at 2.0 mg/kg, po; assay type: ADME, organism-based, Canis lupus familiaris; design: dose 2 mg/kg, route oral; settings: plasma; how it was run: as §1
[13] = Clearance in CD Sprague-Dawley rat at 1.0 mg/kg, iv; assay type: ADME, organism-based; design: dose 1 mg/kg, route intravenous; settings: in vivo; how it was run: as §1
[14] = Volume of distribution in CD Sprague-Dawley rat at 1.0 mg/kg, iv; assay type: ADME, organism-based; design: dose 1 mg/kg, route intravenous; settings: in vivo; how it was run: as §1
[15] = AUC in CD Sprague-Dawley rat at 3.0 mg/kg, po; assay type: ADME, organism-based; design: dose 3 mg/kg, route oral; settings: plasma; how it was run: as §1
[16] = Cmax in Beagle dog at 2.0 mg/kg, po; assay type: ADME, organism-based, Canis lupus familiaris; design: dose 2 mg/kg, route oral; settings: in vivo; how it was run: as §1
[17] = AUC in CD Sprague-Dawley rat at 1.0 mg/kg, iv; assay type: ADME, organism-based; design: dose 1 mg/kg, route intravenous; settings: plasma; how it was run: as §1
[18] = Cmax in CD Sprague-Dawley rat at 3.0 mg/kg, po; assay type: ADME, organism-based; design: dose 3 mg/kg, route oral; settings: in vivo; how it was run: as §1
[19] = Tmax in Beagle dog at 1.0 mg/kg, iv; assay type: ADME, organism-based, Canis lupus familiaris; design: dose 1 mg/kg, route intravenous; settings: in vivo; how it was run: as §1
[20] = Volume of distribution in Beagle dog at 1.0 mg/kg, iv; assay type: ADME, organism-based, Canis lupus familiaris; design: dose 1 mg/kg, route intravenous; settings: in vivo; how it was run: as §1
[21] = Clearance in Beagle dog at 1.0 mg/kg, iv; assay type: ADME, organism-based, Canis lupus familiaris; design: dose 1 mg/kg, route intravenous; settings: in vivo; how it was run: as §1
[22] = Half life in Beagle dog at 1.0 mg/kg, iv; assay type: ADME, organism-based, Canis lupus familiaris; design: dose 1 mg/kg, route intravenous; settings: in vivo; how it was run: as §1
[23] = Cmax in CD Sprague-Dawley rat at 2.9 mg/kg, po; assay type: ADME, organism-based; design: dose 2.9 mg/kg, route oral; settings: in vivo
[24] = Tmax in CD Sprague-Dawley rat at 2.9 mg/kg, po; assay type: ADME, organism-based; design: dose 2.9 mg/kg, route oral; settings: in vivo
[25] = AUC in CD Sprague-Dawley rat at 2.9 mg/kg, po; assay type: ADME, organism-based; design: dose 2.9 mg/kg, route oral; settings: plasma
[26] = Oral bioavailability in CD Sprague-Dawley rat at 2.9 mg/kg, po; assay type: ADME, organism-based; settings: in vivo

- logD [1]: -0.38
Compound: O=C(c1cc(F)cc(F)c1)N1CCN(c2ccc(OCCCN3CCCC3)cc2)C(=O)C1

- logD [1]: -0.39
Compound: N#Cc1ccc(C(=O)N2CCN(c3ccc(OCCCN4CCCCCC4)cc3)C(=O)C2)cc1

- logD [1]: -0.18
Compound: C[C@H]1CCCN1CCCOc1ccc(N2CCN(C(=O)c3ccc(F)cc3)CC2=O)cc1

- Tmax [3]: 4.8 min
- Cmax [4]: 350 ng/mL
- Vd [20]: 2.3 L/kg
- Kp at 5 min [2]: 0.2
- Cmax [6]: 419 ng/mL
- Tmax [7]: 1 h
- bioavailability [8]: 69%
- Tmax [9]: 1 h
- half-life [10]: 1.4 h
- clearance [21]: 15 mL/min/kg
- AUC [11]: 1100 ng·h/mL
- AUC [12]: 1540 ng·h/mL
- half-life [22]: 2.3 h
- clearance [13]: 27 mL/min/kg
- Vd [14]: 2.2 L/kg
- AUC [15]: 1150 ng·h/mL
- Cmax [16]: 294 ng/mL
- AUC [17]: 601 ng·h/mL
- Cmax [18]: 149 ng/mL
- logD [1]: 0.38
- Tmax [19]: 4.8 min
Compound: N#Cc1ccc(C(=O)N2CCN(c3ccc(OC4CCN(C5CCC5)CC4)cc3)C(=O)C2)cc1.O=CO

- logD [1]: -1.19
Compound: CS(=O)(=O)c1ccc(C(=O)N2CCN(c3ccc(OCCCN4CCCCC4)cc3)C(=O)C2)cc1

- logD [1]: -0.46
Compound: CS(=O)(=O)c1ccc(C(=O)N2CCN(c3ccc(OC4CCN(C5CCCC5)CC4)cc3)C(=O)C2)cc1

- logD [1]: 0.06
Compound: CC(C)N1CCC(Oc2ccc(N3CCN(C(=O)c4cc(F)cc(F)c4)CC3=O)cc2)CC1

- logD [1]: -1.1
Compound: O=C(c1cnn2cccnc12)N1CCN(c2ccc(OCCCN3CCCCC3)cc2)C(=O)C1

- Vd [20]: 2.9 L/kg
- clearance [21]: 9 mL/min/kg
- half-life [22]: 4.3 h
- Log D [1]: 0.11
Compound: O=C(c1ccc(F)cc1)N1CCN(c2ccc(OCCCN3CCCCC3)cc2)C(=O)C1

- logD [1]: -1.22
Compound: CS(=O)(=O)c1cccc(C(=O)N2CCN(c3ccc(OCCCN4CCCCC4)cc3)C(=O)C2)c1

- Tmax [3]: 4.8 min
- Cmax [4]: 729 ng/mL
- bioavailability [5]: 7%
- Tmax [7]: 7 h
- half-life [10]: 1.8 h
- clearance [13]: 13 mL/min/kg
- Vd [14]: 2.1 L/kg
- AUC [15]: 441 ng·h/mL
- AUC [17]: 1190 ng·h/mL
- Cmax [18]: 52 ng/mL
- logD [1]: -0.59
Compound: C[C@@H]1CCCN1CCCOc1ccc(N2CCN(C(=O)c3ccc(C#N)cc3)CC2=O)cc1.O=CO

- logD [1]: -0.02
Compound: C[C@@H]1CCCN1CCCOc1ccc(N2CCN(C(=O)c3cc(F)cc(F)c3)CC2=O)cc1

- logD [1]: 0.15
Compound: O=C(c1ccc(F)cc1F)N1CCN(c2ccc(OCCCN3CCCCCC3)cc2)C(=O)C1

- logD [1]: -0.95
Compound: O=C(c1ccc(C(=O)N2CCN(c3ccc(OCCCN4CCCCC4)cc3)C(=O)C2)cc1)N1CCC1

More lines, now with the values behind:

Compound: CC(C)(C)C(=O)N1CCN(c2ccc(OCCCN3CCCCC3)cc2)C(=O)C1.Cl
- Kp at 5 min [2]: 0.1
- logD [1]: -0.02

Compound: O=C(c1ccc(F)cc1)N1CCN(c2ccc(OCCCN3CCCCC3)cc2)C(=O)C1.O=CO
- Tmax [3]: 4.8 min
- Cmax [4]: 300 ng/mL
- Kp at 5 min [2]: 0.3
- bioavailability [5]: 61%
- Cmax [6]: 530 ng/mL
- Tmax [7]: 3 h
- bioavailability [8]: 86%
- Tmax [9]: 0.75 h
- half-life [10]: 1.5 h
- AUC [11]: 1570 ng·h/mL
- AUC [12]: 3090 ng·h/mL
- clearance [13]: 37 mL/min/kg
- Vd [14]: 2.4 L/kg
- AUC [15]: 805 ng·h/mL
- Cmax [16]: 400 ng/mL
- AUC [17]: 437 ng·h/mL
- Cmax [18]: 155 ng/mL
- logD [1]: 0.12
- Tmax [19]: 4.8 min

Compound: CC(C)N1CCC(Oc2ccc(N3CCN(C(=O)c4ccc(F)cc4F)CC3=O)cc2)CC1
- logD [1]: -0.05

Compound: O=C(c1ccc(C(=O)N2CCN(c3ccc(OC4CCN(C5CCC5)CC4)cc3)C(=O)C2)cc1)N1CCC1.O=CO
- Kp at 5 min [2]: 0.1
- logD [1]: -0.29

Compound: CC(C)N1CCC(Oc2ccc(N3CCN(C(=O)c4ccc(C#N)cc4)CC3=O)cc2)CC1
- logD [1]: -0.64

Compound: CS(=O)(=O)c1ccc(C(=O)N2CCN(c3ccc(OC4CCN(C5CCC5)CC4)cc3)C(=O)C2)cc1.O=CO
- Tmax [7]: 4 h
- AUC [15]: 67 ng·h/mL
- Cmax [18]: 10 ng/mL
- logD [1]: -0.38

Compound: O=C(c1ccccc1)N1CCN(c2ccc(OCCCN3CCCCC3)cc2)C(=O)C1
- logD [1]: -0.09

Compound: Cl.O=C(c1ccc(F)cc1)N1CCN(c2ccc(OC3CCN(C4CCC4)CC3)cc2)C(=O)C1
- Tmax [3]: 4.8 min
- Cmax [4]: 337 ng/mL
- Cmax [23]: 91 ng/mL
- Tmax [24]: 2 h
- half-life [10]: 2 h
- clearance [13]: 18 mL/min/kg
- Vd [14]: 2.5 L/kg
- AUC [25]: 760 ng·h/mL
- AUC [17]: 837 ng·h/mL
- bioavailability [26]: 35%
- logD [1]: 0.9

Compound: O=C(c1ccc(F)cc1F)N1CCN(c2ccc(OC3CCN(C4CCCC4)CC3)cc2)C(=O)C1
- logD [1]: 0.96

Compound: C[C@@H]1CCCN1CCCOc1ccc(N2CCN(C(=O)c3ccc(F)cc3)CC2=O)cc1
- logD [1]: -0.13
